Measured values: ChEMBL document CHEMBL1811824, “Synthesis and evaluation of mansonone F derivatives as topoisomerase inhibitors” (Eur J Med Chem, 2011)
Active and inactive are the calls of the source. No cut-off for these calls is given here.

Experiments:
[1] = biological target: T1, DNA topoisomerase 2-alpha (Homo sapiens, UniProt P11388); assay: Ratio IC50 of etoposide to IC50 of compound for human topoisomerase 2 alpha
Summary of the method: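 Human topo IIα relaxation of 0.2 μg pBR322 in Tris pH 8.0 buffer with 5 mM ATP, using 1 U enzyme for 30 min at 37 °C, read on agarose gel.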

[2] = Antitumor against human CNE2 cells assessed as cell survival after 48 hrs by MTT assay; assay type: functional, cell-based; settings: CNE-2, 48 h
Summary of the method: (§1)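 1 × 10^4 cells per well plated and left overnight, then exposed to compound at 0–100 μM for 48 h. Per well, 20 μl of 5 mg/ml MTT added, then incubated 4 h at 37 °C. Untransformed MTT removed, formazan dissolved in DMSO, absorbance read at 570 nm, and IC50 derived. Modified Mosmann method.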

[3] = biological target: T2, DNA topoisomerase 1 (Homo sapiens) (UniProt P11387); assay: Inhibition of human topoisomerase 1-mediated relaxation of supercoiled pBR322 DNA at 250 uM after 30 mins by agarose gel electrophoresis
T2 sequence (whole entry): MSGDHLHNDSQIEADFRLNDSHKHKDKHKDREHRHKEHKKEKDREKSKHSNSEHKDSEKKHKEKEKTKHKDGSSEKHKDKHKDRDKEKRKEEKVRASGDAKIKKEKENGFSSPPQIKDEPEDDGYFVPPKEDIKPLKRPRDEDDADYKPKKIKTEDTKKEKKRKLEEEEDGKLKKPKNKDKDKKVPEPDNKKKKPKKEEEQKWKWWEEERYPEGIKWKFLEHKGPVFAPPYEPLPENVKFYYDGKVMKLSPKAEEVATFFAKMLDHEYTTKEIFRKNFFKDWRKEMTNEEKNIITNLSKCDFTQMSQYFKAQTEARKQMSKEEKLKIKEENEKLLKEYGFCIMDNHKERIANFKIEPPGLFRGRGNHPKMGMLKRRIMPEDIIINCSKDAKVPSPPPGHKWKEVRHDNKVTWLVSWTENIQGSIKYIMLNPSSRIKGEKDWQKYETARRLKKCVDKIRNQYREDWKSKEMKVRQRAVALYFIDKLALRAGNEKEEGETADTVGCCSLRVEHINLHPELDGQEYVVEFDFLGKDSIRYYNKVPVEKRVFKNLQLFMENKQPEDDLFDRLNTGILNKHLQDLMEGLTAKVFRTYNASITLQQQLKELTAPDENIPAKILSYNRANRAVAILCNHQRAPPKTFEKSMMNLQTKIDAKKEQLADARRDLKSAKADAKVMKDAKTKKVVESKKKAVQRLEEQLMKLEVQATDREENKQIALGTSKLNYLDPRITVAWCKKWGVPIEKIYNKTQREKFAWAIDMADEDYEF

[4] = biological target: T1, DNA topoisomerase 2-alpha; assay: Inhibition of human topoisomerase 2 alpha-mediated relaxation of supercoiled pBR322 DNA after 30 mins by agarose gel electrophoresis
Summary of the method: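 Compound added at constant solvent volume. Started with 1 U human topo IIα, 30 min at 37 °C. Stopped with sarkosyl/bromophenol blue/glycerol buffer. Read on 1% agarose TAE gel, ethidium-stained, imaged under UV.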

[5] = Antitumor against human GLC82 cells assessed as cell survival after 48 hrs by MTT assay; assay type: functional, cell-based; settings: GLC82, 48 h; summary of the method: as §1
[6] = biological target: Telomerase reverse transcriptase (Homo sapiens) (UniProt O14746); assay: Inhibition of telomerase in human K562 cells at 20 uM using telo TAGGG telomerase PCR ELISA; assay type: cell-based
Sequence of Telomerase reverse transcriptase (Homo sapiens) (O14746 whole entry): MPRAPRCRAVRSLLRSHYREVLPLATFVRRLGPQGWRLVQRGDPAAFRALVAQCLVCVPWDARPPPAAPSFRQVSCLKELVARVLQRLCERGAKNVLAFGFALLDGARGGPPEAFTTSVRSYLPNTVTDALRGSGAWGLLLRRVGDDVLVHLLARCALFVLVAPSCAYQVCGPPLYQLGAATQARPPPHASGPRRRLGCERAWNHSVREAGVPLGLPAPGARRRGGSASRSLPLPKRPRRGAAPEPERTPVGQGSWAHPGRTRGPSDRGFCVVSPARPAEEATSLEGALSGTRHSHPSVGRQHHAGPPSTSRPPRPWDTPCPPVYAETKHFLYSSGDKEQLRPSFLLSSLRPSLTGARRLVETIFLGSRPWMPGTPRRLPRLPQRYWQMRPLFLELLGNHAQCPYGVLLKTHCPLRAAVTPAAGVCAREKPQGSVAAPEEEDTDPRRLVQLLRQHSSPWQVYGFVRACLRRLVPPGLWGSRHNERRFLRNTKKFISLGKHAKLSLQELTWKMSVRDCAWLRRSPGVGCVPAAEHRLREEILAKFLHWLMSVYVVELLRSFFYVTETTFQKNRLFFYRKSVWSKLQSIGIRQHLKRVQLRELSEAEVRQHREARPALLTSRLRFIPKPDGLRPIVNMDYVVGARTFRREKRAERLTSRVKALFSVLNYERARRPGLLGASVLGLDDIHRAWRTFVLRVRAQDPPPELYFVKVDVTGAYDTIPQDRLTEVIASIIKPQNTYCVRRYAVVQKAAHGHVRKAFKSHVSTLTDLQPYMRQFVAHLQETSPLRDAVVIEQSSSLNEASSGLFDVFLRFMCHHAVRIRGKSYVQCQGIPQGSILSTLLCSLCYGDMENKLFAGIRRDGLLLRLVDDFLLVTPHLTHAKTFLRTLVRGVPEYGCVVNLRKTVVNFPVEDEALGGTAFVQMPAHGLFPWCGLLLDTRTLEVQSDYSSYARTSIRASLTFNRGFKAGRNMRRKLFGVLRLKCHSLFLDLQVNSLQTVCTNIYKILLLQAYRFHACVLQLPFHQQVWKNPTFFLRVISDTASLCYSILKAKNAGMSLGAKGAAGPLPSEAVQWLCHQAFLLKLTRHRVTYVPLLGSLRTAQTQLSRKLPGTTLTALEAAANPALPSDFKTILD
Summary of the method: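 TRAP-based kit with non-radioactive ELISA read-out, run on K562 human leukemia cells per the manufacturer's instructions.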

Ehrlich = assay: Inhibition of DNA primase in mouse EAC cells assessed as incorporation of [3H]dATP to […] template at 100 uM after 1 hr by scintillation counting; assay type: cell-based
Summary of the method: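 DNA primase isolated from Ehrlich ascites carcinoma cells grown in culture.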

T1 sequence (P11388 whole entry): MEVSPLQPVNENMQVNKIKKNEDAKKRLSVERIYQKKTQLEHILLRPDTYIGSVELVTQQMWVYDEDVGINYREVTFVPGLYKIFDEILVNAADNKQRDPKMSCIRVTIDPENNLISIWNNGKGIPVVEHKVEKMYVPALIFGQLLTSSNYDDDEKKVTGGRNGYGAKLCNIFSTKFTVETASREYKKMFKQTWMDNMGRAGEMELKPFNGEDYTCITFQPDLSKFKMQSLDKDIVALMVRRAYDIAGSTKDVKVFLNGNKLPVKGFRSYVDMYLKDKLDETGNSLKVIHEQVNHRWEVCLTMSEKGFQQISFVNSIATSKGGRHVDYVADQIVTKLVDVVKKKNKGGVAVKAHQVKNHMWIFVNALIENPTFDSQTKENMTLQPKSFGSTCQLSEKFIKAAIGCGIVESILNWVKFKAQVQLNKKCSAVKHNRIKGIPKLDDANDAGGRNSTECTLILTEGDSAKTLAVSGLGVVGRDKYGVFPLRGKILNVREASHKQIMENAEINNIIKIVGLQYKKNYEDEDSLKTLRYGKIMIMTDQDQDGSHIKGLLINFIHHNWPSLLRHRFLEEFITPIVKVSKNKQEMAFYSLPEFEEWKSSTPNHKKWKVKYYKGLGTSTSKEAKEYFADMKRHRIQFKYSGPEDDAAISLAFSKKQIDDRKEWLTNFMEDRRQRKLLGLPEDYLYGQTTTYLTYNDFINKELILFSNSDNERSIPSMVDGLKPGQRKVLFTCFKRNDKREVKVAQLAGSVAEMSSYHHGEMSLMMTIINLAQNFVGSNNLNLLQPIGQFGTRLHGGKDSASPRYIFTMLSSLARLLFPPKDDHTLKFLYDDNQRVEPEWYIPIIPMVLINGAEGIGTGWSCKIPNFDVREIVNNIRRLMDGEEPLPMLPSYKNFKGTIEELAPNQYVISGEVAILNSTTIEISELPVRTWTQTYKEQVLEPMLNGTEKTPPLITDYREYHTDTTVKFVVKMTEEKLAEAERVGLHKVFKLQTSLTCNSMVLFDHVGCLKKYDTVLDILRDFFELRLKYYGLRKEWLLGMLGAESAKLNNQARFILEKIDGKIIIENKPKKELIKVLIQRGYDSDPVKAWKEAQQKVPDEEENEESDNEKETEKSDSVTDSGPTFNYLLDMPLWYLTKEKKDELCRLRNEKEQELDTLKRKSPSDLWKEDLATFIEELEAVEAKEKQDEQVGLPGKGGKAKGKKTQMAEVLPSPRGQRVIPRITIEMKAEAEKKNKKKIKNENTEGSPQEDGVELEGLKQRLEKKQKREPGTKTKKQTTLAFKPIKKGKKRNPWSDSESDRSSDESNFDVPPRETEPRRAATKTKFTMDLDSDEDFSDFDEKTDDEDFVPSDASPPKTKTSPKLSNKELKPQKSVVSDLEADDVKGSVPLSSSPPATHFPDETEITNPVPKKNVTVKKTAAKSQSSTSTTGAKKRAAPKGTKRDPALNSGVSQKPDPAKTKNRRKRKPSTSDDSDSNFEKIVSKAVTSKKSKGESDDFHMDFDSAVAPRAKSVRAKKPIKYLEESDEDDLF

SMILES	Ratio IC50 [1]	inhibition [3]	IC50 [4] [µM]	inhibition [6] [%]	IC50 [2] [µM]	IC50 [5] [µM]	inhibition (Ehrlich) [%]
O=C1C=C2OCCc3cccc(c32)/C1=N/O					5.7	42.8	
CC1=C(OCC(=O)c2ccc(Cl)cc2)c2ccccc2C(=O)C1=O					30.4	> 50	
c1cc2c3c(cc4nccnc4c3c1)OCC2					> 50	> 50	
COc1ccc(C(=O)COC2=C(C)C(=O)C(=O)c3ccccc32)cc1					30.4	44.3	
O=C1C(=O)c2cccc3c2C(=C1Cl)OC=C3c1ccccc1		Active			33.3	40.2	
CC1(OC(=O)c2ccccc2)COC2=C(Cl)C(=O)C(=O)c3cccc1c32 (stereo unspecified)		Active			8.05	10.8	
CC1=C(OCC#N)c2ccccc2C(=O)C1=O					39.5	39.2	
C=CCOC1=C(C)C(=O)C(=O)c2ccccc21					> 50	> 50	
CC[C@@]1(O)C(=O)OCc2c1cc1n(c2=O)Cc2cc3cc(O)ccc3nc2-1 [HYDROXYCAMPTOTHECIN]					1.04	0.23	
c1ccc(-c2nc3cc4c5c(cccc5c3o2)CCO4)cc1					> 50	> 50	
CC(=O)COC1=C(C)C(=O)C(=O)c2ccccc21					> 50	> 50	
c1ccc2nc3c(cc4c5c(cccc53)CCO4)nc2c1					> 50	> 50	
CC1(O)COC2=CC(=O)C(=O)c3cccc1c32 (stereo unspecified)					17.3	19.2	
CC1=C(OCC(=O)c2ccc(C)c(C)c2)c2ccccc2C(=O)C1=O					> 50	> 50	
O=C1/C(=N\O)C=C2OCCc3cccc1c32					> 50	> 50	
O=C1C=C2OCCc3cccc(c32)C1=O					4.83	5.32	

Second part, led by results:

Ratio IC50 [1]	inhibition [3]	IC50 [4] [µM]	inhibition [6] [%]	SMILES	IC50 [2] [µM]	IC50 [5] [µM]	inhibition (Ehrlich) [%]
12	Active	4.88		O=C1C=C2OCC(O)(Cc3ccccc3)c3cccc(c32)C1=O (stereo unspecified)	4.47	3.82	
	Active			CCCC1=COC2=C(Cl)C(=O)C(=O)c3cccc1c32	3.93	2.15	
	Active			C=CCC1(O)COC2=C(Cl)C(=O)C(=O)c3cccc1c32 (stereo unspecified)	3.54	5.33	
	Active			O=C1C(=O)c2cccc3c2C(=C1Cl)OCC3(O)Cc1ccccc1 (stereo unspecified)	6.34	2.75	
	Active			O=C1C(=O)c2cccc3c2C(=C1Cl)OC=C3Cc1ccccc1	21.5	21.6	
	Active			O=C1C=C2OC=C(c3ccc(F)cc3)c3cccc(c32)C1=O	16	3.21	
	Active			O=C1C(=O)c2cccc3c2C(=C1Cl)OCC3(O)c1ccc(F)cc1 (stereo unspecified)	13.5	9.74	
	Active			O=C1C(=O)c2cccc3c2C(=C1Cl)OC=C3c1ccc(F)cc1	27.5	31.3	
	Active			O=C1C=C2OCC(O)(c3ccc(F)cc3)c3cccc(c32)C1=O (stereo unspecified)	9.76	6.63	
	Active			CC1(O)COC2=C(Cl)C(=O)C(=O)c3cccc1c32 (stereo unspecified)	8.12	11.3	
32	inactive	1.88	22	CC1COC2=CC(=O)C(=O)c3cccc1c32 (stereo unspecified)	2.05	1.77	29
	Active			CC1=COC2=C(C)C(=O)C(=O)c3c(C)ccc1c32 [MANSONONE F]	27.3	15.5	
	Active			CCCC1(O)COC2=C(Cl)C(=O)C(=O)c3cccc1c32 (stereo unspecified)	3.59	7.93	
	Active			O=C1C=C2OC=C(Cc3ccccc3)c3cccc(c32)C1=O	6.52	2.88	
39	Active	1.54		C=CCC1=COC2=C(Cl)C(=O)C(=O)c3cccc1c32	5.2	3.77	
	Active			O=C1C=C2OCC(O)(c3ccccc3)c3cccc(c32)C1=O (stereo unspecified)	3.18	5.33	
	Active			O=C1C(=O)c2cccc3c2C(=C1Cl)OCC3(O)c1ccccc1 (stereo unspecified)	2.87	5.63	
	Active			O=C1C=C2OC=C(c3ccccc3)c3cccc(c32)C1=O	9.19	3.68	
